In assay [1] the test system is MCF7. Put plainly: Cytotoxicity against human MCF7 cells assessed as cell viability at 30 uM after 48 hrs by trypan blue staining-based assay. Type of assay: functional. The gist of the method: (§1)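 Indolizidinone series: MCF-7 grown in DMEM phenol red and SHSY-5Y in DMEM/F12 Ham's, each with 10% FBS, at 37 °C under 5% CO2 to 80% confluence. About 10 × 10⁶ cells were seeded, grown 24 h, then exposed 24 or 48 h to vehicle (0.05% DMSO) or increasing compound concentrations in DMSO. Viable cells were counted by trypan blue staining on a Vi-Cell-XR analyzer.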

Assay [2] concerns MCF7. Put plainly: Cytotoxicity against human MCF7 cells assessed as change in cell morphology at 30 uM after 48 hrs. Format: functional, cell-based. Summed up: (§2)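 Cells were treated at 30 µM (0.05% DMSO vehicle controls) and examined microscopically over time, from 6 h up to 48 h. Changes scored were cell and nuclear volume, nucleolar refringency and cytoplasm vacuolization, compared with vehicle-treated cells.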

For assay [3], the system named is MCF7. Put plainly: Cytotoxicity against human MCF7 cells assessed as cell death at 30 uM after 48 hrs by trypan blue staining-based assay relative to control. Format: functional. Summed up:
(§3)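 Cells grown at 37 °C, 5% CO2 to 80% confluence: MCF-7 in phenol red DMEM + 10% FBS, SH-SY5Y in DMEM/F12 Ham's + 10% FBS. About 10 × 10⁶ cells were seeded and grown 24 h, then exposed 48 h to compound in […] or to vehicle (0.05% DMSO). Viable cells were counted by trypan blue staining on an automated analyzer. Compared with vehicle.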

Assay [4] has as its system SH-SY5Y. Put plainly: Cytotoxicity against human SH-SY5Y cells assessed as change in cell morphology at 30 uM after 48 hrs. Type of assay: functional, cell-based. The gist of the method:
as §2

The nature of assay [5]: Cytotoxicity against human SH-SY5Y cells assessed as cell death at 30 uM after 48 hrs by trypan blue staining-based assay relative to control. Type of assay: functional. The gist of the method: as §3
In assay [6] the test system is SH-SY5Y. Put plainly: Cytotoxicity against human SH-SY5Y cells assessed as cell viability at 30 uM after 48 hrs by trypan blue staining-based assay. Type of assay: functional. The gist of the method: as §1
The subject of assay [7] is SH-SY5Y. Put plainly: Cytotoxicity against human SH-SY5Y cells assessed as cell mortality at 30 uM after 48 hrs by trypan blue exclusion assay. Format: functional, cell-based. Summed up: (§4)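 Pyrrolidine series: MCF-7 in DMEM and SHSY-5Y in DMEM/F12 with 10% FBS, grown to 70% confluence. Compounds in DMSO (0.05%) were added at 10 µM for 24 h or 30 µM for 48 h, with DMSO (0.05%) vehicle controls for the same period. Mortality was derived from trypan blue counts. Data are mean ± SEM of 5-6 assays, analysed by one-way ANOVA followed by Student's t test versus vehicle.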

Assay [8] relates to SH-SY5Y. Put plainly: Cytotoxicity against human SH-SY5Y cells assessed as cell mortality at 10 uM after 24 hrs by trypan blue exclusion assay. Type of assay: functional, cell-based. The gist of the method:
as §4

In assay [9] the test system is MCF7. Put plainly: Cytotoxicity against human MCF7 cells assessed as cell mortality at 30 uM after 48 hrs by trypan blue exclusion assay relative to control. Type of assay: functional. Summed up: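 MCF-7 cells were cultured in DMEM + 10% FBS to 70% confluence. Compound was dissolved in DMSO (0.05%) and added to the medium for 48 h. Controls received 0.05% DMSO for the same period. Total cells, viable cells and mortality were calculated per compound and dose. Results are given as mean ± SEM of 5–6 assays, analysed by one-way ANOVA then Student's t test.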

Assay [10] relates to MCF7. Put plainly: Cytotoxicity against human MCF7 cells assessed as cell mortality at 10 uM after 24 hrs by trypan blue exclusion assay. Format: functional, cell-based. The gist of the method:
as §4

In assay [11] the test system is MCF7. Put plainly: Cytotoxicity against human MCF7 cells after 24 to 48 hrs by trypan blue exclusion assay. Format: functional, cell-based. The gist of the method:
as §1

Assay [12] concerns SH-SY5Y. Put plainly: Cytotoxicity against human SH-SY5Y cells after 24 to 48 hrs by trypan blue exclusion assay. Type of assay: functional, cell-based. Summed up:
as §1

The test system of assay [13] is MCF7. Put plainly: Cytotoxicity against human MCF7 cells assessed as increase in nuclear volume at 30 uM. Format: functional, cell-based. The following applies: TDE = time-dependent effect. Summed up:
as §2

For assay [14], the system named is MCF7. Put plainly: Cytotoxicity against human MCF7 cells assessed as nucleolar refringency at 30 uM. The following applies: TDE = time-dependent effect. Type of assay: functional, cell-based. Summed up: as §2
The test system of assay [15] is MCF7. Put plainly: Cytotoxicity against human MCF7 cells assessed as cytoplasm vacuolization at 30 uM. As to conditions: TDE = time-dependent effect. Format: functional, cell-based. The gist of the method: as §2
Assay [16] deals with MCF7. Put plainly: Cytotoxicity against human MCF7 cells assessed as increase in cellular volume at 30 uM. Type of assay: functional, cell-based. As to conditions: TDE = time-dependent effect. Summed up:
as §2

Among the data in ChEMBL document CHEMBL2407002, “Simplification of antitumoral phenanthroindolizidine alkaloids: short synthesis of cytotoxic indolizidinone and pyrrolidine analogs” (2013) are Activity values, retold here.

The structures appear in SMILES notation. The source made the active and inactive calls. The rule behind the calls is not given here.

For the compound `O=C1C(c2ccccc2)=C(c2ccc(-c3ccccc3)cc2)C[C@H]2C[C@@H](O)CN12`, the result in assay [1], in [2], in assay [4] and in assay [6] was Active. Besides, the Activity in assay [3] and in assay [5] was 80% throughout.
For `COc1ccc(C(=O)CC2C[C@@H](O)CN2C(=O)Cc2ccccc2)cc1` (stereo not given in full), the result in assay [7], in assay [8], in assay [9] and in assay [10] was Active.
As for `O=C(C[C@@H]1C[C@@H](O)CN1C(=O)Cc1ccccc1)c1ccc(-c2ccccc2)cc1`, the Activity result in assay [11] is “Dose-dependent effect”; in [12] it was “Dose-dependent effect”; in assay [9] it was “>=80%”. For the same compound, the result in [10] was Active.
Consider `O=C1C(c2ccccc2)=C(c2ccccc2)C[C@H]2C[C@@H](O)CN12`, for which, in [1], the result was Active.
In the case of `O=C1C(c2ccccc2)=C(c2ccco2)C[C@@H]2C[C@@H](O)CN12`, the result in [1] and in assay [6] was Active.
With `O=C1C(c2ccccc2)=C(c2ccc3ccccc3c2)C[C@H]2C[C@@H](O)CN12`, the result in assay [1] was Active.
The same measure, in the same setting: with `O=C1C(c2ccccc2)=C(c2ccc(Br)cc2)C[C@H]2C[C@@H](O)CN12` the entry was “Active”.
On to `O=C(C[C@H]1C[C@@H](O)CN1C(=O)Cc1ccccc1)c1ccc(-c2ccccc2)cc1`, for which the Activity entry in assay [11] was “Dose-dependent effect”; in assay [13] it was “tde”; in assay [12], “Dose-dependent effect”; in assay [14], “tde”; in assay [9] it was “>=80%”; in assay [15] it was “tde”. In [16], the Activity result is “tde”. The result in assay [4] and in [10] was Active.
For `Cn1cccc1C1=C(c2ccccc2)C(=O)N2C[C@H](O)C[C@H]2C1`, the outcome in assay [1] and in [6] was Active.
Take `Cn1cccc1C(=O)CC1C[C@@H](O)CN1C(=O)Cc1ccccc1` (stereo not given in full): the outcome in assay [7], in assay [8], in [9] and in assay [10] was Active.
Take `O=C(C[C@H]1C[C@@H](O)CN1C(=O)Cc1ccccc1)c1ccco1`: the outcome in assay [7], in [8], in assay [9] and in assay [10] was Active.
For `O=C(C[C@@H]1C[C@@H](O)CN1C(=O)Cc1ccccc1)c1ccco1`, the Activity result in assay [11] and in [12] was “Dose-dependent effect” each time.
`O=C1C(c2ccccc2)=C(c2ccccc2)C[C@@H]2C[C@@H](O)CN12`: the outcome in [1] was Active.
With `O=C(CC1C[C@@H](O)CN1C(=O)Cc1ccccc1)c1ccc(Br)cc1` (stereo not given in full), the result in assay [7], in assay [8], in [9] and in [10] was Active.
Consider `O=C1C(c2ccccc2)=C(c2ccc(-c3ccccc3)cc2)C[C@@H]2C[C@@H](O)CN12`, for which the result in assay [1] and in assay [6] was Active.
Regarding `Cn1cccc1C(=O)C[C@@H]1C[C@@H](O)CN1C(=O)Cc1ccccc1`, the result in assay [7], in assay [8], in assay [9] and in assay [10] was Active.
Consider `O=C1C(c2ccccc2)=C(c2ccc3ccccc3c2)C[C@@H]2C[C@@H](O)CN12`, for which the result in assay [1] and in assay [6] was Active.
In the case of `COc1ccc(C2=C(c3ccccc3)C(=O)N3C[C@H](O)C[C@@H]3C2)cc1`, in assay [1], the outcome was Active.
As to `O=C(CC1C[C@@H](O)CN1C(=O)Cc1ccccc1)c1ccco1` (stereo not given in full), the outcome in [7], in assay [8], in [9] and in assay [10] was Active.
For `COc1ccc(C2=C(c3ccccc3)C(=O)N3C[C@H](O)C[C@H]3C2)cc1`, the result in assay [1] and in assay [6] was Active.
For the compound `Cn1cccc1C1=C(c2ccccc2)C(=O)N2C[C@H](O)C[C@@H]2C1`, the outcome in [1] and in [6] was Active.
As to `O=C1C(c2ccccc2)=C(c2ccc(Br)cc2)C[C@@H]2C[C@@H](O)CN12`, the result in assay [1] and in assay [6] was Active.
With `O=C1C(c2ccccc2)=C(c2ccco2)C[C@H]2C[C@@H](O)CN12`, the outcome in [1] was Active.
